# pEC50, pKi: −log10 of the molar value.
# How the values were obtained:
# [1] = Displacement of [3H]WAY-100635 from 5-HT1A receptor in pig cortex membranes; type: cell membranes, Sus scrofa
# [2] = biological target: T1, 5-hydroxytryptamine receptor 1A (Homo sapiens) (UniProt P08908); assay: Intrinsic activity at human 5-HT1A receptor expressed in CHO cells assessed as increase of serotonin-induced [35S]GTPgammaS binding relative to serotonin; type: functional, cell-based
# T1 sequence (whole entry): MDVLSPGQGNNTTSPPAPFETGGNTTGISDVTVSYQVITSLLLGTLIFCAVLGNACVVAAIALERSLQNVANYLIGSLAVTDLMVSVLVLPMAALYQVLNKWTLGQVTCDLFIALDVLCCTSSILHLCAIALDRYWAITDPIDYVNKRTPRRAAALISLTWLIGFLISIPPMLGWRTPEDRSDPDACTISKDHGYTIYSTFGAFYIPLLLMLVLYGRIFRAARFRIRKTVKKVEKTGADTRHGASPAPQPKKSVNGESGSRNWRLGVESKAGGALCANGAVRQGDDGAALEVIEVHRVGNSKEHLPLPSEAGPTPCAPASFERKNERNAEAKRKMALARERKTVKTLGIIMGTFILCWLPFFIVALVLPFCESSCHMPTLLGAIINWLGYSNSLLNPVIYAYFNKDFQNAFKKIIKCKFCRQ
# Summary of the method: (§1)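 Membranes from CHO cells stably expressing human 5-HT1A were incubated with 0.1 nM [35S]GTPγS and test compound at eight concentrations (0.01-10000 nM), in hexaduplicate. Values come from a mean curve of four experiments. Emax is expressed relative to the maximal serotonin effect.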
# [3] = biological target: T2, 5-hydroxytryptamine receptor 1A (Homo sapiens, UniProt P08908); assay: Intrinsic activity at human 5-HT1A receptor expressed in CHO cells assessed as increase of serotonin-induced [35S]GTPgammaS binding; type: functional, cell-based; summary of the method: as §1
# T2 sequence (P08908 whole entry): T1 sequence (whole entry)
Compound,pKi [1],Emax [2] [%],pEC50 [3]
Cc1ccc(CNCC2(F)CCN(C(=O)c3cccc(-c4ccccc4)c3)CC2)nc1,7.16,–,–
Cc1ccc(CNCC2(F)CCN(C(=O)c3ccc(C)s3)CC2)nc1,7.85,104,7.38
Cc1ccc(CNCC2(F)CCN(C(=O)c3ccc(-c4csc(C)n4)s3)CC2)nc1,6.35,–,–
CSc1ccc(C(=O)N2CCC(F)(CNCc3ccc(C)cn3)CC2)s1,7.74,91,7.27
Cc1ccc(CNCC2(F)CCN(C(=O)c3ccoc3)CC2)nc1,6.74,99,6.62
Cc1ccc(CNC[C@@]2(O)C[C@H]3CCC[C@@H](C2)N3C(=O)c2ccccc2)nc1 (stereo in doubt; 43),5.80,–,–
COc1c(C(=O)N2CCC(F)(CNCc3ccc(C)cn3)CC2)csc1Cl,7.74,102,7.30
Cc1ccc(CNCC2(O)CCN(C(=O)c3ccc(F)c(Cl)c3)CC2)nc1,7.96,109,8.18
Cc1ccc(CNC[C@@]2(O)C[C@H]3CC[C@@H](C2)N3C(=O)c2ccccc2)nc1 (stereo in doubt; 34) [listing 1 of 2 here],7.00,–,6.57
Cc1ccc(CNCC2(F)CCN(C(=O)c3ccsc3)CC2)nc1,7.57,95,7.92
Cc1ccc(CN(C)CC2(F)CCN(C(=O)c3ccc(F)c(Cl)c3)CC2)nc1,7.13,77,8.07
Cc1ccc(CNCC2(F)CCN(C(=O)c3ccc[nH]3)CC2)nc1,6.18,–,–
Cc1ccc(CNCC2(F)CCN(C(=O)c3cc[nH]n3)CC2)nc1,6.04,–,–
Cc1ccc(CNCC2(F)CCN(C(=O)c3ccccc3-c3ccccc3)CC2)nc1,6.48,–,–
Cc1ccc(CNCC2(O)CCN(C(=O)c3ccccc3)CC2)nc1,7.10,–,–
Cc1ccc(CNC[C@@]2(O)C[C@H]3CCC[C@@H](C2)N3C(=O)c2ccccc2)nc1 (stereo in doubt; 41),6.82,–,–
Cc1ccc(CNCC2(F)CCN(C(=O)c3ccc(-c4ccccc4)s3)CC2)nc1,6.30,–,–
Cc1ccc(CNCC2(F)CCN(C(=O)c3cc4cc(Br)ccc4s3)CC2)nc1,6.66,–,–
Cc1ccc(CNCC2(O)CC3CCC(C2)N3C(=O)c2ccc(F)c(Cl)c2)nc1 (stereo not drawn),7.77,121,7.74
Cc1ccc(CNCC2(F)CCN(C(=O)c3cc4ccccc4[nH]3)CC2)nc1,7.03,–,–
Cc1ccc(CNC[C@@]2(O)C[C@H]3CC[C@@H](C2)N3C(=O)c2ccccc2)nc1 (stereo in doubt; 38) [listing 1 of 2 here],–,< 10,–

Compound,pKi [1],Emax [2] [%],pEC50 [3]
Cc1ccc(CNCC2(F)CCN(C(=O)c3ccc(Br)s3)CC2)nc1,7.72,95,7.52
Cc1ccc(CNCC2(F)CCN(C(=O)c3ccc(-c4cccs4)s3)CC2)nc1,6.38,–,–
Cc1ccc(CNCC2(F)CCN(C(=O)C3CCc4ccccc4C3)CC2)nc1 (stereo not drawn),6.80,–,–
Cc1ccc(CNCC2(F)CCN(C(=O)c3cc4ccsc4s3)CC2)nc1,7.34,103,7.41
COc1cscc1C(=O)N1CCC(F)(CNCc2ccc(C)cn2)CC1,7.25,93,7.00
Cc1ccc(CNCC2(F)CCN(C(=O)C34CCCC(CCC3)C4)CC2)nc1,7.72,96,7.59
Cc1ccc(CNCC2(F)CCN(C(=O)c3ccccc3)CC2)nc1,7.82,96,7.89
Cc1ccc(CNCC2(F)CCN(C(=O)c3ccc4[nH]ccc4c3)CC2)nc1,6.42,94,7.00
Cc1ccc(CNC[C@@]2(O)C[C@H]3CC[C@@H](C2)N3C(=O)c2ccccc2)nc1 (stereo in doubt; 34) [listing 2 of 2 here],–,113,–
Cc1ccc(CNCC2(F)CCN(C(=O)c3cc4ccc3CCc3ccc(cc3)CC4)CC2)nc1,6.49,–,–
Cc1ccc(CNCC2(F)CCN(C(=O)c3ccc(F)s3)CC2)nc1,7.46,–,–
Cc1ccc(CNCC2(F)CCN(C(=O)c3cc4sccc4s3)CC2)nc1,7.43,100,6.89
Cc1ccc(CNCC2(F)CCN(C(=O)c3ccc(Cl)s3)CC2)nc1,7.68,101,7.34
Cc1ccc(CNCC2(F)CCN(C(=O)C34CC5CC(C)(CC(Br)(C5)C3)C4)CC2)nc1 (stereo not drawn),6.34,–,–
Cc1ccc(CNCC2(F)CCN(C(=O)c3sccc3C)CC2)nc1,7.59,96,7.46
Cc1ccc(CNCC2(F)CCN(C(=O)C34CC5CC(C3)CC(C(F)(F)C(F)C(F)(F)F)(C5)C4)CC2)nc1 (stereo not drawn),5.89,–,–
Cc1ccc(CNCC2(F)CCN(C(=O)c3scc4c3CCCC4)CC2)nc1,7.70,104,7.07
Cc1ccc(CNC[C@@]2(O)C[C@H]3CC[C@@H](C2)N3C(=O)c2ccccc2)nc1 (stereo in doubt; 38) [listing 2 of 2 here],7.20,–,–
Cc1ccc(CNCC2(F)CCN(C(=O)c3cc4ccccc4[te]3)CC2)nc1,7.29,46,7.44
COc1c(C(=O)N2CCC(F)(CNCc3ccc(C)cn3)CC2)csc1Br,7.77,95,7.21
Cc1ccc(CNCC2(O)CC3CCC(C2)N3C(=O)c2ccsc2)nc1 (stereo not drawn),7.37,101,7.49

Compound,pKi [1],Emax [2] [%],pEC50 [3]
Cc1ccc(CNCC2(F)CCN(C(=O)c3sccc3Cl)CC2)nc1,7.60,99,7.52
CCC12CC3CC(C1)CC(C(=O)N1CCC(F)(CNCc4ccc(C)cn4)CC1)(C3)C2,7.54,–,–
Cc1ccc(CNCC2(F)CCN(C(=O)c3sccc3Br)CC2)nc1,7.49,104,7.70
Cc1ccc(CNCC2(F)CCN(C(=O)C34CC5CC(CC(Br)(C5)C3)C4)CC2)nc1,6.92,–,–
Cc1ccc(CNCC2(F)CCN(C(=O)c3cc(C)cs3)CC2)nc1,8.08,101,7.70
Cc1ccc(CNCC2(F)CCN(C(=O)c3sc(Br)c4c3OCCO4)CC2)nc1,7.49,102,7.20
Cc1ccc(CNCC2(F)CCN(C(=O)c3cc(Br)c(Br)s3)CC2)nc1,8.32,–,–
Cc1ccc(CNCC2(F)CCN(C(=O)c3coc(Br)c3)CC2)nc1,7.59,–,–
Cc1ccc(CNCC2(F)CC3CCC(C2)N3C(=O)c2ccsc2)nc1 (stereo not drawn),6.59,–,–
Cc1ccc(CNCC2(F)CCN(C(=O)C34CC5CC(C)(CC(C)(C5)C3)C4)CC2)nc1,6.33,–,–
Cc1ccc(CNCC2(O)CCN(C(=O)c3ccsc3)CC2)nc1,6.92,–,–
Cc1ccc(CNCC2(F)CCN(C(=O)c3ccc(-c4ccccc4)cc3)CC2)nc1,6.52,–,–
Cc1ccc(CNCC2(F)CCN(C(=O)c3ccc(-c4ccccn4)s3)CC2)nc1,6.33,–,–
Cc1ccc(CNCC2(F)CC3CCC(C2)N3C(=O)c2ccccc2)nc1 (stereo not drawn),6.47,–,–
Cc1ccc(CNCC2(F)CCN(C(=O)c3cc(Br)c(Br)o3)CC2)nc1,8.05,–,–
Cc1ccc(CNCC2(F)CCN(C(=O)c3sccc3-n3cccc3)CC2)nc1,6.44,–,–
Cc1ccc(CNCC2(F)CC3CCC(C2)N3C(=O)c2ccc(F)c(Cl)c2)nc1 (stereo not drawn),6.96,–,–
Cc1ccc(CNCC2(F)CCN(C(=O)c3ccsc3Br)CC2)nc1,7.80,–,–
Cc1ccc(CNCC2(F)CCN(C(=O)c3ccc4[nH]cnc4c3)CC2)nc1,5.46,–,–
Cc1ccc(CNCC2(F)CCN(C(=O)c3ccc4[nH]nnc4c3)CC2)nc1,6.04,–,–
